From ChEMBL document CHEMBL3992532, “Structure-Based Design of Macrocyclic Factor XIa Inhibitors: Discovery of the Macrocyclic Amide Linker” (J Med Chem, 2017)

Legend:
Canis familiaris [1] = experiment: Half life in Beagle dog at 0.2 mg/kg, iv administered as 10 mins infusion or 0.35 mg/kg, po via gavage administered as cassette dose by LC-MS/MS method; type: ADME, organism-based, Canis lupus familiaris; settings: in vivo
Procedure, shortened: (§1)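 Dog PK vehicles as footnoted: iv in 70% PEG 400/20% water/10% ethanol; po either 70% PEG 400/20% TPGS/10% ethanol or the same PEG 400/water/ethanol vehicle used for iv.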

Canis familiaris [2] = experiment: Volume of distribution at steady state in Beagle dog at 0.2 mg/kg, iv administered as 10 mins infusion or 0.35 mg/kg, po via gavage administered as cassette dose by LC-MS/MS method; type: ADME, organism-based, Canis lupus familiaris; settings: in vivo; procedure, shortened: as §1
[3] = Half life in human liver microsomes; type: ADME, microsome
[4] = Permeability from apical to basolateral side in human Caco2 cells; type: ADME, cell-based; settings: Caco-2, read-out: permeability
Plasma = experiment: Anticoagulant activity in human plasma assessed as concentration required to produce 50% increase in activated partial thromboplastin time; type: functional
Procedure, shortened: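 Citrated (one-tenth volume 0.11 M) plasma from healthy volunteers, spun 2,000 g 10 min, kept on ice; 10 mM DMSO stock diluted in plasma, up to 7 concentrations; aPTT on automated coagulometer, duplicates as mean ratio to baseline; EC1.5x (50% prolongation) by linear interpolation, as total plasma concentration.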

[5] = Half life in dog liver microsomes; type: ADME, Canis lupus familiaris, microsome
[6] = Protein binding in dog plasma; type: ADME, cell-free, Canis lupus familiaris; settings: read-out: PPB (converted)
Coagulation factor XI = Coagulation factor XI (Homo sapiens, UniProt P03951); experiment: Inhibition of human coagulation factor 11a using pyroGlu-Pro-Arg-pNA as substrate after 10 to 120 mins at 37 degC by spectrophotometric method
Procedure, shortened: (§2)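 Purified human proteases, 37 °C; reaction started by adding enzyme to substrate (up to 4× Km) ± inhibitor; compound from DMSO, 1% DMSO final except where noted. […] Buffers: FXIa, chymotrypsin, tPA, plasmin, urokinase in 50 mM HEPES pH 7.4, 145 mM NaCl, 5 mM KCl, 0.1% PEG 8000; FXa, thrombin, trypsin, plasma kallikrein, aPC in 100 mM Na phosphate pH 7.4, 200 mM NaCl, 0.5% PEG 8000; FIXa in 50 mM Tris pH 7.4, 100 mM NaCl, 5 mM CaCl2, 0.5% PEG 8000, 2% DMSO.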

[7] = Oral bioavailability in Beagle dog at 0.35 mg/kg administered via gavage as cassette dose by LC-MS/MS method; type: ADME, organism-based, Canis lupus familiaris; settings: in vivo; procedure, shortened: as §1
Coagulation factor XII = target: T1, Coagulation factor XII (Homo sapiens, UniProt P00748); experiment: Inhibition of human coagulation factor 12a using H-(D)-CHT-Gly-Arg-pNA as substrate after 10 to 120 mins at 25 degC by spectrophotometric method
T1 sequence (P00748 whole entry): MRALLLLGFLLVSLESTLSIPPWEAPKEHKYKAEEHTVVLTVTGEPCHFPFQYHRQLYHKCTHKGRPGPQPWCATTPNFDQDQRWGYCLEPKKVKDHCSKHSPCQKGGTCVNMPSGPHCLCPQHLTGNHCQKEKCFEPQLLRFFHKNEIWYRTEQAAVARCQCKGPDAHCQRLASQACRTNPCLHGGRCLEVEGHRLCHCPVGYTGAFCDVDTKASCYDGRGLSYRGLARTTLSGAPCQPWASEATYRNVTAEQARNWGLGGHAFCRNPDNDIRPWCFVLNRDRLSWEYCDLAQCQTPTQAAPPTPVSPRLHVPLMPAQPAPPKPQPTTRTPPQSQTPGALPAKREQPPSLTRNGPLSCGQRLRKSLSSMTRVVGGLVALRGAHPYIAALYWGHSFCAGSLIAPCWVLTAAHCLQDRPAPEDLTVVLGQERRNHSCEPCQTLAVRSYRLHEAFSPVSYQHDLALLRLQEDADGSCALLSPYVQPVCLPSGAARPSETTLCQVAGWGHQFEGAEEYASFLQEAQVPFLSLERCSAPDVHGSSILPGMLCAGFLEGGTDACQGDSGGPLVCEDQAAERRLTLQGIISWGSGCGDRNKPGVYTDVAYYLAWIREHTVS

Prothrombin = Prothrombin (Homo sapiens, UniProt P00734); experiment: Inhibition of human thrombin using pyroGlu-Pro-Arg-pNA as substrate after 10 to 120 mins at 37 degC by spectrophotometric method; procedure, shortened: as §2
Canis familiaris [8] = experiment: AUC in Beagle dog at 0.32 mg/kg, po administered via gavage as cassette dose by LC-MS/MS method; type: ADME, organism-based, Canis lupus familiaris; settings: in vivo; procedure, shortened: as §1
[9] = Inhibition of human chymotrypsin using MeO-SucArg-Pro-Tyr-pNA as substrate after 10 to 120 mins at 37 degC by spectrophotometric method; procedure, shortened: as §2
[10] = target: Urokinase-type plasminogen activator (Homo sapiens, UniProt P00749); experiment: Inhibition of human urokinase using pyro-Glu-Gly-Arg-pNA as substrate after 10 to 120 mins at 37 degC by spectrophotometric method; procedure, shortened: as §2
Plasma kallikrein = Plasma kallikrein (Homo sapiens, UniProt P03952); experiment: Inhibition of human plasma kallikrein using H-(D)-Pro-Phe-Arg-pNA as substrate after 10 to 120 mins at 37 degC by spectrophotometric method; procedure, shortened: as §2
[11] = Volume of distribution at steady state in Beagle dog at 0.19 mg/kg, iv administered as 10 mins infusion or 0.32 mg/kg, po via gavage administered as cassette dose by LC-MS/MS method; type: ADME, organism-based, Canis lupus familiaris; settings: in vivo, read-out: Vdss; procedure, shortened: as §1
[12] = Inhibition of human trypsin using N-benzoyl-Ile-Glu-(OH,OMe)-Gly-Arg-pNA as substrate after 10 to 120 mins at 37 degC by spectrophotometric method; procedure, shortened: as §2
Plasminogen = Plasminogen (Homo sapiens, UniProt P00747); experiment: Inhibition of human plasmin using H-(D)-Val-Leu-LyspNA as substrate after 10 to 120 mins at 37 degC by spectrophotometric method; procedure, shortened: as §2
Coagulation factor IX = Coagulation factor IX (Homo sapiens, UniProt P00740); experiment: Inhibition of human coagulation factor 9a using methylsulfonyl-D-cyclohexylglycyl-Gly-Arg-AMC as substrate after 10 to 120 mins at 37 degC by spectrophotometric method; procedure, shortened: as §2
[13] = target: Vitamin K-dependent protein C (Homo sapiens, UniProt P04070); experiment: Inhibition of human activated protein C using pyroGlu-Pro-Arg-pNA as substrate after 10 to 120 mins at 37 degC by spectrophotometric method; procedure, shortened: as §2
[14] = Half life in Beagle dog at 0.19 mg/kg, iv administered as 10 mins infusion or 0.32 mg/kg, po via gavage administered as cassette dose by LC-MS/MS method; type: ADME, organism-based, Canis lupus familiaris; settings: in vivo; procedure, shortened: as §1
Coagulation factor VII = target: T2, Coagulation factor VII (Homo sapiens, UniProt P08709); experiment: Inhibition of human coagulation factor 7a using H-(D)-Ile-Pro-Arg-pNA as substrate after 10 to 120 mins at 25 degC by spectrophotometric method
T2 sequence (P08709 whole entry): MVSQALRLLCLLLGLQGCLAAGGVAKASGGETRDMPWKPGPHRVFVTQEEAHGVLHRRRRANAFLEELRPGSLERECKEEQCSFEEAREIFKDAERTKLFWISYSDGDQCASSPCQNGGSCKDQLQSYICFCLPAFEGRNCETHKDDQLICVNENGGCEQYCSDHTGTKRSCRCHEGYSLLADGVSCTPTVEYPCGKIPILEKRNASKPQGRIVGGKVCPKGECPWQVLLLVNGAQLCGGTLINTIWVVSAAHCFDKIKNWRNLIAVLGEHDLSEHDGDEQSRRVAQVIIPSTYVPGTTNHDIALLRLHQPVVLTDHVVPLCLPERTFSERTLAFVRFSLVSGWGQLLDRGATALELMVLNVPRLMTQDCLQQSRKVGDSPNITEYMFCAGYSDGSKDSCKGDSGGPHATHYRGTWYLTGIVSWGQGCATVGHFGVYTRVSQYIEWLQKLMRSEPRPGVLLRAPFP

[15] = target: Tissue-type plasminogen activator (Homo sapiens, UniProt P00750); experiment: Inhibition of human tissue plasminogen activator using methylsulfonyl-D-cyclohexylalanyl-GlyArg-pNA as substrate after 10 to 120 mins at 37 degC by spectrophotometric method; procedure, shortened: as §2
Coagulation factor X = Coagulation factor X (Homo sapiens, UniProt P00742); experiment: Inhibition of human coagulation factor 10a using N-benzoyl-Ile-Glu-(OH,OMe)-Gly-Arg-pNA as substrate after 10 to 120 mins at 37 degC by spectrophotometric method; procedure, shortened: as §2
Canis familiaris [16] = experiment: Oral bioavailability in Beagle dog at 0.32 mg/kg administered via gavage as cassette dose by LC-MS/MS method; type: ADME, organism-based, Canis lupus familiaris; settings: in vivo; procedure, shortened: as §1
[17] = Volume of distribution at steady state in Beagle dog at 0.2 mg/kg, iv administered as 10 mins infusion or 0.23 mg/kg, po via gavage administered as cassette dose by LC-MS/MS method; type: ADME, organism-based, Canis lupus familiaris; settings: in vivo, read-out: Vdss; procedure, shortened: as §1
Canis familiaris [18] = experiment: AUC in Beagle dog at 0.23 mg/kg, po administered via gavage as cassette dose by LC-MS/MS method; type: ADME, organism-based, Canis lupus familiaris; settings: in vivo; procedure, shortened: as §1
[19] = Half life in Beagle dog at 0.2 mg/kg, iv administered as 10 mins infusion or 0.23 mg/kg, po via gavage administered as cassette dose by LC-MS/MS method; type: ADME, organism-based, Canis lupus familiaris; settings: in vivo; procedure, shortened: as §1
Canis familiaris [20] = experiment: Oral bioavailability in Beagle dog at 0.23 mg/kg administered via gavage as cassette dose by LC-MS/MS method; type: ADME, organism-based, Canis lupus familiaris; settings: in vivo; procedure, shortened: as §1
[21] = Half life in Beagle dog at 0.2 mg/kg, iv administered as 10 mins infusion or 0.4 mg/kg, po via gavage administered as cassette dose by LC-MS/MS method; type: ADME, organism-based, Canis lupus familiaris; settings: in vivo; procedure, shortened: as §1
Canis familiaris [22] = experiment: AUC in Beagle dog at 0.4 mg/kg, po administered via gavage as cassette dose by LC-MS/MS method; type: ADME, organism-based, Canis lupus familiaris; settings: in vivo; procedure, shortened: as §1
[23] = Volume of distribution at steady state in Beagle dog at 0.2 mg/kg, iv administered as 10 mins infusion or 0.4 mg/kg, po via gavage administered as cassette dose by LC-MS/MS method; type: ADME, organism-based, Canis lupus familiaris; settings: in vivo, read-out: Vdss; procedure, shortened: as §1
Canis familiaris [24] = experiment: Oral bioavailability in Beagle dog at 0.4 mg/kg administered via gavage as cassette dose by LC-MS/MS method; type: ADME, organism-based, Canis lupus familiaris; settings: in vivo; procedure, shortened: as §1

Sequence of Coagulation factor XI (P03951 19-387 limits assumed): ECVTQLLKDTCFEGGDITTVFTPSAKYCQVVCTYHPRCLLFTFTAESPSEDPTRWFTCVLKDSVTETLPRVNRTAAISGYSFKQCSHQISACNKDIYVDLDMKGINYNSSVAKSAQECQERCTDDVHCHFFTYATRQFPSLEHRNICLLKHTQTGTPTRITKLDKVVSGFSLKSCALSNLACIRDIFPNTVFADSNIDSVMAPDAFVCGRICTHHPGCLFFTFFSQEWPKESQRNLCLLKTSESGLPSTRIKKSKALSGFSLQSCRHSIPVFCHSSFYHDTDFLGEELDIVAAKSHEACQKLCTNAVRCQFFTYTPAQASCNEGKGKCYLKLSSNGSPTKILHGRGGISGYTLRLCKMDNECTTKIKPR
Sequence of Coagulation factor XI (P03951 388-625 limits assumed): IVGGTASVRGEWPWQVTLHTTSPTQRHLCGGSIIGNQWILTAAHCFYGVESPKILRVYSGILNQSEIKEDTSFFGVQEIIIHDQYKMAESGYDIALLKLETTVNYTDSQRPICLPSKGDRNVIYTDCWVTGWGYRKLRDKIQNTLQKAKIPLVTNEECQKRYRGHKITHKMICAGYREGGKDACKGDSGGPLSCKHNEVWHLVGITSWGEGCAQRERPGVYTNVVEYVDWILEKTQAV
Sequence of Vitamin K-dependent protein C (P04070 43-197 limits assumed): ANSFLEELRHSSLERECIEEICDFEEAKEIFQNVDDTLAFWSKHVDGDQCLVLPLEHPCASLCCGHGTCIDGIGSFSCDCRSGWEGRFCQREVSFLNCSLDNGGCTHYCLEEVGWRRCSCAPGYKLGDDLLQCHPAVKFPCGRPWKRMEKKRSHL
Sequence of Vitamin K-dependent protein C (P04070 212-461 limits assumed): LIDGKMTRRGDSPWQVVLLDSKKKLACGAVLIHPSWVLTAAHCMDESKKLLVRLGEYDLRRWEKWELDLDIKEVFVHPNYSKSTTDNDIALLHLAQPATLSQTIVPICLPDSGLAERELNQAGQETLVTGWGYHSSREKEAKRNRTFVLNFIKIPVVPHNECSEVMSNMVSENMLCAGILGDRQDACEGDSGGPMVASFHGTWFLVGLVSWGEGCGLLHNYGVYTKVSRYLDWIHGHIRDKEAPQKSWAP
Sequence of Tissue-type plasminogen activator (P00750 whole entry): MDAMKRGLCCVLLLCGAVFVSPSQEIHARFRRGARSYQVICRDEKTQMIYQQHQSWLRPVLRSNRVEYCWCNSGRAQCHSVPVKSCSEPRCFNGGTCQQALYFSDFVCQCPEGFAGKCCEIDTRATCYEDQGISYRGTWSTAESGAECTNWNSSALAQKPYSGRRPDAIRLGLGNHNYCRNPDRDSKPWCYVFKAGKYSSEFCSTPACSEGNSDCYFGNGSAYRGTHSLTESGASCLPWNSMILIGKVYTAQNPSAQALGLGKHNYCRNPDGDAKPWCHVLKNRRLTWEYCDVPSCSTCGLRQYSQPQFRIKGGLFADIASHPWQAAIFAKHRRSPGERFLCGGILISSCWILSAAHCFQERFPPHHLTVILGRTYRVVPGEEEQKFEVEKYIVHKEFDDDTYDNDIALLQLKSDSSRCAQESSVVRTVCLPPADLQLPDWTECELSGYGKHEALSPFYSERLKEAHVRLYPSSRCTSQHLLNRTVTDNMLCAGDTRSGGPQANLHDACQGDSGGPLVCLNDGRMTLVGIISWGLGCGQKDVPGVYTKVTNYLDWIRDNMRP
Sequence of Coagulation factor X (P00742 41-179 limits assumed): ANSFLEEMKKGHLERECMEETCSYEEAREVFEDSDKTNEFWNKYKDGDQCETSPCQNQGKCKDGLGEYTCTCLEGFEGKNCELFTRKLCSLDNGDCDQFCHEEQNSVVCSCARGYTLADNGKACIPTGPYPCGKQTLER
Sequence of Coagulation factor X (P00742 235-488 limits assumed): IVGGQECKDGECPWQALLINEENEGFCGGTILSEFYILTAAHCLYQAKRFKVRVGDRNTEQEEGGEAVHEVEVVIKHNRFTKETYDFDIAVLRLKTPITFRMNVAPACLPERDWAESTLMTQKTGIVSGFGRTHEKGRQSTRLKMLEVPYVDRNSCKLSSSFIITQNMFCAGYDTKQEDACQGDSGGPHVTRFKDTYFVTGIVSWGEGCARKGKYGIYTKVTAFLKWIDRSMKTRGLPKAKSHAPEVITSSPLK
Sequence of Plasminogen (P00747 97-580 limits assumed): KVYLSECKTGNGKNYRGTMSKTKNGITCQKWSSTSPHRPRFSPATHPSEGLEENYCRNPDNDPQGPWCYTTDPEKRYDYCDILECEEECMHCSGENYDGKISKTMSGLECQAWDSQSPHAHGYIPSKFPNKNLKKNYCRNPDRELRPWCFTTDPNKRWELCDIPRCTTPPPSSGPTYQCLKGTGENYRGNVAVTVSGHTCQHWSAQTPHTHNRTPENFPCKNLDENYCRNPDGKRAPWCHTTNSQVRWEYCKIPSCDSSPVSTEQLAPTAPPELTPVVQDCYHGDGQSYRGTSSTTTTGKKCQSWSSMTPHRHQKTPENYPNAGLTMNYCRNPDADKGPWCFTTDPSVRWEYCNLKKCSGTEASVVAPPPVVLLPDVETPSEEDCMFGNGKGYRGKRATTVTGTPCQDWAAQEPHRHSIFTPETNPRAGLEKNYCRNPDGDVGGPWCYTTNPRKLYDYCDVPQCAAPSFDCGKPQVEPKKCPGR
Sequence of Plasminogen (P00747 581-810 limits assumed): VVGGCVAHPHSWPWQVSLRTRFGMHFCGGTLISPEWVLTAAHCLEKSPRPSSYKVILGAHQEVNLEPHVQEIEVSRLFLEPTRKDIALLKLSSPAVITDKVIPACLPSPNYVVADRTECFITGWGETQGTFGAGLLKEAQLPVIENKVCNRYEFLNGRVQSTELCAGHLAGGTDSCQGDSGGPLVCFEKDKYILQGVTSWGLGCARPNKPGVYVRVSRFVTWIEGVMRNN
Sequence of Coagulation factor IX (P00740 47-191 limits assumed): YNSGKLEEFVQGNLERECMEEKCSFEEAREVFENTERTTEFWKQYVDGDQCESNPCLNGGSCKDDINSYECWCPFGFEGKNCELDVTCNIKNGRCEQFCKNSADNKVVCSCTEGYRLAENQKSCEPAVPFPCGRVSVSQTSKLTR
Sequence of Coagulation factor IX (P00740 227-461 limits assumed): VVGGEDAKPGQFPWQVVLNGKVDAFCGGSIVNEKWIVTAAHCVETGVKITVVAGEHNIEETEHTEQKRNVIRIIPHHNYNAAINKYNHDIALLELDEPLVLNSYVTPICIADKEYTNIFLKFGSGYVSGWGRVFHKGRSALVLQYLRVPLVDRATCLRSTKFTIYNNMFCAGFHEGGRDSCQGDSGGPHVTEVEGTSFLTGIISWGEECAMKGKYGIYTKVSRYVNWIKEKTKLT
Sequence of Plasma kallikrein (P03952 20-390 limits assumed): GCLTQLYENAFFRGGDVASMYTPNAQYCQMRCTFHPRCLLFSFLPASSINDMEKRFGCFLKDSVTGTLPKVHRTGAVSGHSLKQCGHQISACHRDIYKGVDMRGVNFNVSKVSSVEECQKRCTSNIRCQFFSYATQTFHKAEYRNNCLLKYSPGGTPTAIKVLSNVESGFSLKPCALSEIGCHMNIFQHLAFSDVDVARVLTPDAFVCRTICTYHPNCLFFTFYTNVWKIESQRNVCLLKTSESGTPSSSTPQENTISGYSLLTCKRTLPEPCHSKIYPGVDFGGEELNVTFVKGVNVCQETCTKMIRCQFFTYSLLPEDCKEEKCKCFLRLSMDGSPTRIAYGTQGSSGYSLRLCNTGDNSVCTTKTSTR
Sequence of Plasma kallikrein (P03952 391-638 limits assumed): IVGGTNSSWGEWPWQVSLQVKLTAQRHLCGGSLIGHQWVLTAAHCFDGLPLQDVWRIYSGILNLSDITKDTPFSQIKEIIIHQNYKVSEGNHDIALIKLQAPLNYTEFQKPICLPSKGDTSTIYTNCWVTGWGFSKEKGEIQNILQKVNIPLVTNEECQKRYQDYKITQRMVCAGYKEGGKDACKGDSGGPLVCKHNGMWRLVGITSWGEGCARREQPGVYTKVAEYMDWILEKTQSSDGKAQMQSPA

Compound | half-life [3] [h] | Papp A→B [4] [×10⁻⁶ cm/s] | EC1.5 (Plasma) [µM] | half-life [5] [h] | fraction unbound [6] | Ki (Coagulation factor XI) [µM] | Ki (Coagulation factor XII) [µM] | Ki (Prothrombin) [µM] | Ki [9] [µM] | Ki [10] [µM] | Ki (Plasma kallikrein) [µM] | Ki [12] [µM] | Ki (Plasminogen) [µM] | Ki (Coagulation factor IX) [µM] | Ki [13] [µM] | Ki (Coagulation factor VII) [µM] | Ki [15] [µM] | Ki (Coagulation factor X) [µM] | further results
COC(=O)Nc1ccc2c(c1)NC(=O)CCCCC[C@H](NC(=O)/C=C/c1cc(Cl)ccc1-n1cnnn1)c1nc-2c[nH]1 | 0.567 | < 1.5 | 1.2 | > 2 | 0.066 | 0.0032 |  |  |  |  |  |  |  |  |  |  |  |  | t1/2 (Canis familiaris [1]): 1.1 h; Vdss (Canis familiaris [2]): 3.9 L/kg; bioavailability [7]: 0%
COC(=O)Nc1ccc2c(c1)NC(=O)CC/C=C/C[C@H](NC(=O)/C=C/c1cc(Cl)ccc1-n1cnnn1)c1nc-2c[nH]1 | 0.683 | < 1.5 | 0.27 | > 2 | 0.085 |  | > 3.05 | > 11.5 | 1.5 | 5.05 | 0.016 | 1.52 | > 14.2 | > 27.1 | > 21.5 | 1.67 | > 6.15 | > 13.3 | AUC (Canis familiaris [8]): 0.0025 µM·h; Vd [11]: 1.8 L/kg; half-life [14]: 1.2 h; F (Canis familiaris [16]): 1%
COC(=O)Nc1ccc2c(c1)NC(=O)CCCC[C@H](NC(=O)/C=C/c1cc(Cl)ccc1-n1cnnn1)c1nc-2c[nH]1 | 1.5 |  | 0.3 | > 2 | 0.098 | 0.001 | > 3.05 | > 11.5 | 3.94 | > 15.1 | 0.07 | 8.39 | > 15.2 | > 27.1 | > 21.5 | 3.19 | > 6.15 | > 13.3 | Vd [17]: 0.8 L/kg; AUC (Canis familiaris [18]): 0.021 µM·h; half-life [19]: 1 h; F (Canis familiaris [20]): 6%
COC(=O)Nc1ccc2c(c1)OCCCCCC[C@H](NC(=O)/C=C/c1cc(Cl)ccc1-n1cnnn1)c1nc-2c[nH]1 |  |  |  | 1.47 |  | 0.159 |  |  |  |  |  |  |  |  |  |  |  |  | half-life [21]: 2.1 h; AUC (Canis familiaris [22]): 0.119 µM·h; Vd [23]: 2.2 L/kg; F (Canis familiaris [24]): 17%
